Test results taken from ChEMBL document CHEMBL4431374, “Synthesis and Antitubercular Activity of New Benzo[b]thiophenes” (ACS Med Chem Lett, 2016).
Values after ≈ are worked out from the molar mass of the structure shown.

Assays:
[1] = tested on: Mycobacterium tuberculosis; test: Antitubercular activity against dormant Mycobacterium tuberculosis H37Ra ATCC 25177 at 3 to 30 ug/ml after 12 days by XTT reduction menadione assay; format: functional; set-up: scale not given: the % may be the effect or the level left
[2] = tested on: Mycobacterium tuberculosis; test: Antitubercular activity against dormant Mycobacterium tuberculosis H37Ra ATCC 25177 infected in human THP1 cells after 12 days by nitrate reductase assay; format: functional; conditions: H37Ra ATCC 25177, 288 h
[3] = tested on: Mycobacterium tuberculosis; test: Antitubercular activity against active Mycobacterium tuberculosis H37Ra ATCC 25177 infected in human THP1 cells after 8 days by nitrate reductase assay; format: functional; conditions: H37Ra ATCC 25177, 192 h
[4] = tested on: Mycobacterium tuberculosis; test: Antitubercular activity against active Mycobacterium tuberculosis H37Ra ATCC 25177 after 8 days by XTT reduction menadione assay; format: functional; conditions: H37Ra ATCC 25177, 192 h
Outline: (§1)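 H37Ra was tested by microdilution in 96-well plates, at 30–0.001 μg/mL in one-third dilutions. Each plate carried a rifampicin and isoniazid dilution series as positive controls. Growth was scored by XTT reduction menadione assay (XRMA) and cross-checked by a final absorbance reading at 600 nm.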

[5] = (§2) Cytotoxicity against human HeLa cells assessed as growth inhibition after 72 hrs by MTT assay; format: cell-based; conditions: HeLa cells
[6] = tested on: HeLa; test: as §2; format: cell-based; conditions: hela, 72 h
[7] = (§3) Cytotoxicity against human PANC1 cells assessed as growth inhibition after 90 hrs by MTT assay; format: cell-based, PANC-1; conditions: PANC-1 cells
[8] = tested on: PANC-1; test: as §3; format: cell-based; conditions: panc-1, 90 h
[9] = (§4) Cytotoxicity against human THP1 cells assessed as growth inhibition after 72 hrs by MTT assay; format: cell-based, THP-1; conditions: THP-1 cells
[10] = tested on: THP-1; test: as §4; format: cell-based; conditions: thp-1, 72 h
[11] = tested on: Mycobacterium tuberculosis; test: Antitubercular activity against dormant Mycobacterium tuberculosis H37Ra ATCC 25177 after 12 days by XTT reduction menadione assay; format: functional; conditions: H37Ra ATCC 25177, 288 h; outline: as §1
[12] = Selectivity index, ratio of GI50 for human HeLa cells to MIC90 for active Mycobacterium bovis BCG ATCC 35734; format: toxicity; conditions: read-out: Selectivity Index
[13] = Selectivity index, ratio of GI50 for human HeLa cells to MIC90 for dormant Mycobacterium bovis BCG ATCC 35734; format: toxicity; conditions: read-out: Selectivity Index
[14] = Selectivity index, ratio of GI50 for human THP1 cells to MIC90 for active Mycobacterium bovis BCG ATCC 35734; format: toxicity; conditions: THP-1 cells, read-out: Selectivity Index
[15] = Selectivity index, ratio of GI50 for human PANC1 cells to MIC90 for dormant Mycobacterium bovis BCG ATCC 35734; format: toxicity; conditions: PANC-1 cells, read-out: Selectivity Index
[16] = Selectivity index, ratio of GI50 for human THP1 cells to MIC90 for dormant Mycobacterium bovis BCG ATCC 35734; format: toxicity; conditions: THP-1 cells, read-out: Selectivity Index
[17] = Selectivity index, ratio of GI50 for human PANC1 cells to MIC90 for active Mycobacterium bovis BCG ATCC 35734; format: toxicity; conditions: PANC-1 cells, read-out: Selectivity Index
[18] = Selectivity index, ratio of GI50 for human THP1 cells to MIC90 for dormant Mycobacterium tuberculosis H37Ra ATCC 25177; format: toxicity; conditions: THP-1 cells, read-out: Selectivity Index
[19] = Selectivity index, ratio of GI50 for human THP1 cells to MIC90 for active Mycobacterium tuberculosis H37Ra ATCC 25177; format: toxicity; conditions: THP-1 cells, read-out: Selectivity Index
[20] = Antioxidant activity assessed as DPPH radical scavenging activity after 30 mins by spectrophotometric method; format: functional

Structure (SMILES)	Activity [1]	MIC90 [2]	MIC90 [3]	MIC90 [4]	GI50 at 72 h [5]	GI90 [6]	GI50 at 90 h [7]	GI90 [8]	GI50 at 72 h [9]	GI90 [10]	MIC90 [11]	selectivity ratio [12]	selectivity ratio [13]	selectivity ratio [14]	selectivity ratio [15]	selectivity ratio [16]	selectivity ratio [17]	selectivity ratio [18]	selectivity ratio [19]	EC50 [20]
O=C(CC(=O)c1cc(Cl)ccc1O)c1cc2ccccc2s1	>92%	0.91 µg/mL (≈ 2.75 µM)	2.83 µg/mL (≈ 8.56 µM)	3.29 µg/mL (≈ 9.95 µM)	4.42 µg/mL (≈ 13.4 µM)	8.24 µg/mL (≈ 24.9 µM)	8.44 µg/mL (≈ 25.5 µM)	26.03 µg/mL (≈ 78.7 µM)	7.48 µg/mL (≈ 22.6 µM)	> 30 µg/mL	2.79 µg/mL (≈ 8.43 µM)	–	–	–	–	–	–	–	–	–
Cc1ccc2oc(-c3cc4ccccc4s3)cc(=O)c2c1	–	2.76 µg/mL (≈ 9.44 µM)	8.39 µg/mL (≈ 28.7 µM)	28.9 µg/mL (≈ 98.7 µM)	15.6 µg/mL (≈ 53.2 µM)	27.8 µg/mL (≈ 95.1 µM)	12.9 µg/mL (≈ 44 µM)	29.75 µg/mL (≈ 102 µM)	> 100 µg/mL	> 100 µg/mL	30 µg/mL (≈ 103 µM)	> 20	> 20	> 22	> 20	> 22	> 20	–	–	–
O=C(CC(=O)c1cc(Br)ccc1O)c1cc2ccccc2s1	>92%	3.91 µg/mL (≈ 10.4 µM)	4.94 µg/mL (≈ 13.2 µM)	2.87 µg/mL (≈ 7.65 µM)	6.75 µg/mL (≈ 18 µM)	20.28 µg/mL (≈ 54 µM)	18.3 µg/mL (≈ 48.8 µM)	> 30 µg/mL	> 100 µg/mL	> 100 µg/mL	2.63 µg/mL (≈ 7.01 µM)	–	–	–	> 10	–	> 10	–	–	–
Cc1ccc(O)c(C(=O)CC(=O)c2cc3ccccc3s2)c1	–	–	–	–	7.12 µg/mL (≈ 22.9 µM)	> 30 µg/mL	15.8 µg/mL (≈ 51 µM)	> 30 µg/mL	> 100 µg/mL	> 100 µg/mL	–	–	–	–	> 10	–	–	–	–	–
Cc1cc(O)c(C(=O)CC(=O)c2cc3ccccc3s2)cc1Cl	–	–	–	–	> 100 µg/mL	> 100 µg/mL	20.4 µg/mL (≈ 59 µM)	> 30 µg/mL	> 100 µg/mL	> 100 µg/mL	–	–	–	> 22	–	> 22	–	–	–	–
Cc1cc2oc(-c3cc4ccccc4s3)cc(=O)c2cc1Cl	–	2.18 µg/mL (≈ 6.67 µM)	7.67 µg/mL (≈ 23.5 µM)	25.4 µg/mL (≈ 77.6 µM)	21.2 µg/mL (≈ 64.9 µM)	> 30 µg/mL	> 100 µg/mL	> 100 µg/mL	> 100 µg/mL	> 100 µg/mL	24.3 µg/mL (≈ 74.5 µM)	> 35	> 35	> 30	–	> 30	–	> 30	> 30	–
O=C(CC(=O)c1cc(Cl)cc(Cl)c1O)c1cc2ccccc2s1	–	–	–	–	> 100 µg/mL	> 100 µg/mL	26.2 µg/mL (≈ 71.8 µM)	> 30 µg/mL	> 100 µg/mL	> 100 µg/mL	–	–	–	–	> 10	–	–	–	–	–
O=C(CC(=O)c1ccccc1O)c1cc2ccccc2s1	>92%	1.82 µg/mL (≈ 6.14 µM)	2.96 µg/mL (≈ 9.99 µM)	25.2 µg/mL (≈ 84.9 µM)	7.86 µg/mL (≈ 26.5 µM)	> 30 µg/mL	7.77 µg/mL (≈ 26.2 µM)	> 30 µg/mL	> 100 µg/mL	> 100 µg/mL	2.05 µg/mL (≈ 6.92 µM)	–	–	–	–	–	–	–	–	–
Cc1ccc(C(=O)CC(=O)c2cc3ccccc3s2)c(O)c1	>92%	2.61 µg/mL (≈ 8.41 µM)	25.8 µg/mL (≈ 83.3 µM)	5.45 µg/mL (≈ 17.6 µM)	23.1 µg/mL (≈ 74.5 µM)	> 30 µg/mL	9.24 µg/mL (≈ 29.8 µM)	> 30 µg/mL	> 100 µg/mL	> 100 µg/mL	4.41 µg/mL (≈ 14.2 µM)	> 13	> 13	–	–	–	–	–	–	20 µg/mL (≈ 64.4 µM)
NNC(=O)c1ccncc1 [ISONIAZID]	–	0.075 µg/mL (≈ 0.547 µM)	0.05 µg/mL (≈ 0.365 µM)	0.074 µg/mL (≈ 0.54 µM)	–	–	–	–	–	–	0.075 µg/mL (≈ 0.547 µM)	–	–	–	–	–	–	–	–	–
CC(=O)O[C@H]1C(=O)[C@@]2(C)[C@H]([C@H](OC(=O)c3ccccc3)[C@]3(O)C[C@H](OC(=O)[C@H](O)[C@@H](NC(=O)c4ccccc4)c4ccccc4)C(C)=C1C3(C)C)[C@]1(OC(C)=O)CO[C@@H]1C[C@@H]2O [PACLITAXEL]	–	–	–	–	0.004 µg/mL (≈ 0.00468 µM)	0.075 µg/mL (≈ 0.0878 µM)	0.127 µg/mL (≈ 0.149 µM)	5.715 µg/mL (≈ 6.69 µM)	0.133 µg/mL (≈ 0.156 µM)	5.81 µg/mL (≈ 6.8 µM)	–	–	–	–	–	–	–	–	–	–
CO[C@H]1/C=C/O[C@@]2(C)Oc3c(C)c(O)c4c(O)c(c(/C=N/N5CCN(C)CC5)c(O)c4c3C2=O)NC(=O)/C(C)=C\C=C\[C@H](C)[C@H](O)[C@@H](C)[C@@H](O)[C@@H](C)[C@H](OC(C)=O)[C@@H]1C [RIFAMPIN]	–	0.8 µg/mL (≈ 0.972 µM)	0.5 µg/mL (≈ 0.608 µM)	0.048 µg/mL (≈ 0.0583 µM)	–	–	–	–	–	–	0.043 µg/mL (≈ 0.0523 µM)	–	–	–	–	–	–	–	–	–
